The values below come from ChEMBL document CHEMBL4350976, “Sequence modification of heptapeptide selected by phage display as homing device for HT-29 colon cancer cells to improve the anti-tumour activity of drug delivery systems” (Eur J Med Chem, 2019).

Where a SMILES comes first, the peptide text is derived from it. [ ]: non-standard residue; d: D form. The star is where a group is joined. X1 = COc1cccc2c1C(=O)c1c(O)c3c(c(O)c1C2=O)C[C@@](O)(/C(C)=N/OCC(=O)*)C[C@@H]3O[C@H]1C[C@H](N)[C@H](O)[C@H](C)O1; Phe(4-Cl) = N[C@@H](Cc1ccc(Cl)cc1)C(=O)O

Data set [1] is described as follows: Stability in serum free medium at 30 uM incubated for 3 hrs by LC/MS analysis. In a few lines:
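Conjugates (30 μM) were incubated at 37 °C in serum-free medium. Samples were taken at 0 and 3 h, quenched with acetic acid, lyophilised, desalted on C18 spin columns and analysed by LC-MS.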

Data set [2] is described as follows: Drug metabolism in rat liver lysosomes homogenate assessed as increase in Dau = Aoa-Leu-OH metabolite formation at 0.05 ug/ul after 1 hr by LC-MS analysis. Format: ADME, subcellular, Lysosome. Conditions: tissue homogenate; call rule not given here. The method, boiled down: (§1)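 Conjugates and rat liver lysosomal homogenate were each used at 0.05 µg/µL. Samples were taken at 0, 1, 3, 6 and 24 h. Metabolites were identified by LC-MS on a C18 column with a formic acid/acetonitrile gradient.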

Data set [3] can be described thus: Drug metabolism in rat liver lysosomes homogenate assessed as Dau-containing metabolite formation at 0.05 ug/ul after 24 hrs by LC-MS analysis. The format is ADME, subcellular, Lysosome. Conditions: tissue homogenate. The method, boiled down: as §1
Data set [4] deals with HT-29. Kind of data set: Cytostatic activity against human HT-29 cells preincubated for 24 hrs under serum free condition followed by compound washout and further incubation for 48 hrs in presence of serum by MTT assay. Format: functional, cell-based. The method, boiled down: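 HT-29 cells were exposed to the compound for 24 h, washed, and kept a further 48 h. Viability was read by MTT. Absorbances were normalized to untreated controls and fitted by nonlinear regression to dose-response curves to give IC50.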
In general terms: Tetrazolium assays rely on reduction of a dye to a coloured formazan, in cell work by metabolically active cells.

The nature of data set [5]: Drug uptake in human HT-29 cells assessed as increase in fluorescence intensity at 6.25 to 100 uM incubated for 3 hrs by flow cytometry. The format is ADME, cell-based. Conditions: ht-29, 3 h. In a few lines: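 HT-29 cells were incubated for 3 h with conjugates at 6.25–100 µM. Cellular uptake of Dau fluorescence was measured by flow cytometry, in duplicate.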
Data set [6] deals with HT-29. Briefly: Cytotoxicity against human HT-29 cells assessed as reduction in cell viability by measuring decrease in fluorescence intensity at 100 uM incubated for 3 hrs by flow cytometry. Format: cell-based. Conditions: ht-29, 3 h.
Data set [7] can be described thus: Retention time of the compound using 0.1% TFA in water and 0.1% TFA in acetonitrile-water (80:20 v/v) as eluents by RP-HPLC analysis. Format: physicochemical. The method, boiled down: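 Analytical RP-HPLC. Eluent A was 0.1% TFA in water and eluent B was 0.1% TFA in acetonitrile-water (80:20, v/v). Gradient: 0% B held to 5 min, then to 90% B at 50 min. Flow 1 mL/min, detection at 220 nm. The column was a Phenomenex Aeris Peptide XB-C18 (250×4.6 mm, 3.6 μm) or a Nucleosil C18 (5 μm, 100 Å, 250×4.6 mm), depending on the conjugate series.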

Data set [8] is described as follows: Solubility of compound. Format: physicochemical.
Data set [9] can be described thus: Stability in 2.5% fetal bovine serum containing medium at 30 uM measured after 24 hrs by LC/MS analysis. The format is ADME, cell-free, Bos taurus. Conditions: cattle. The method, boiled down: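 Conjugates (30 μM) were incubated at 37 °C in medium containing 2.5% FBS. Samples were taken at 0, 3, 6 and 24 h, quenched with acetic acid, lyophilised, desalted on C18 spin columns and analysed by LC-MS. Cleavage products were identified by mass.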

Data set [10] in a line: Drug uptake in human HT-29 cells at 100 uM incubated for 3 hrs by flow cytometry relative to control. The format is ADME, cell-based. Conditions: ht-29, 3 h. The method, boiled down:
(§2)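 HT-29 cells were exposed to 100 µM conjugate for 3 h. Flow cytometry recorded the percentage of Dau-positive cells and the mean fluorescence intensity, in duplicate.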

The nature of data set [11]: Drug uptake in human HT-29 cells assessed as increase in fluorescence intensity at 25 uM incubated for 3 hrs by flow cytometry. Format: ADME, cell-based. Conditions: ht-29, 3 h.
Data set [12] in a line: Drug uptake in human HT-29 cells at 100 uM incubated for 3 hrs by flow cytometry. The format is ADME, cell-based. Conditions: ht-29, 3 h. The method, boiled down:
as §2

Turning to `COc1cccc2c1C(=O)c1c(O)c3c(c(O)c1C2=O)C[C@@](O)(/C(C)=N/OCC(=O)N[C@@H](CC(C)C)C(=O)N[C@@H](CCCNC(=N)N)C(=O)N[C@@H](CCCNC(=N)N)C(=O)N[C@@H](Cc1ccc(O)cc1)C(=O)N[C@H](C(=O)N[C@@H](Cc1cnc[nH]1)C(=O)N[C@@H](CC(C)C)C(=O)N[C@@H](Cc1ccc(Cl)cc1)C(=O)N[C@@H](Cc1ccc(O)cc1)C(=O)N[C@@H](C)C(=O)N[C@H](C(N)=O)[C@@H](C)O)C(C)C)C[C@@H]3O[C@H]1C[C@H](N)[C@H](O)[C@H](C)O1` (X1-LRRYVHL[Phe(4-Cl)]YAT-NH2), the Stability entry in data set [1] and in data set [9] was “Stable” throughout. Further, the Drug metabolism entry in data set [2] and in [3] was “Metabolite_Detected” each time. Further, in the data set with HT-29 [4], the IC50 (as a rule, the point on the concentration scale where inhibition reaches its midpoint) is 3.6 µM. Moreover, in data set [5], the Drug uptake result is “Active”. Moreover, the Activity entry with HT-29 [6] was “Toxic”. This compound also had a Retention time in data set [7] of 31.3 to 34 min. Also, in data set [8], the solubility result is “Soluble”.

With `COc1cccc2c1C(=O)c1c(O)c3c(c(O)c1C2=O)C[C@@](O)(/C(C)=N/OCC(=O)N[C@@H](CC(C)C)C(=O)N[C@@H](CCCNC(=N)N)C(=O)N[C@@H](CCCNC(=N)N)C(=O)N[C@@H](Cc1ccc(O)cc1)C(=O)N[C@H](C(=O)N[C@@H](Cc1cnc[nH]1)C(=O)N[C@@H](CC(C)C)C(=O)N[C@@H](C)C(=O)N[C@@H](Cc1ccc(O)cc1)C(=O)N[C@@H](C)C(=O)N[C@H](C(N)=O)[C@@H](C)O)C(C)C)C[C@@H]3O[C@H]1C[C@H](N)[C@H](O)[C@H](C)O1` (X1-LRRYVHLAYAT-NH2), the Stability result in data set [1] and in [9] was “Stable” throughout. For the same compound, the IC50 in the data set on HT-29 [4] was 24.1 to 27.9 µM. Also, the Drug uptake was 80% in data set [10] and “Active” in [11]. The compound also displayed a Retention time in data set [7] of 28.6 to 31.3 min.

Consider `COc1cccc2c1C(=O)c1c(O)c3c(c(O)c1C2=O)C[C@@](O)(/C(C)=N/OCC(=O)N[C@@H](CC(C)C)C(=O)N[C@@H](CCCNC(=N)N)C(=O)N[C@@H](CCCNC(=N)N)C(=O)N[C@@H](Cc1ccc(O)cc1)C(=O)N[C@H](C(=O)N[C@@H](Cc1cnc[nH]1)C(=O)N[C@@H](CC(C)C)C(=O)N[C@@H](Cc1ccccc1)C(=O)N[C@@H](Cc1ccc(O)cc1)C(=O)N[C@@H](CC(C)C)C(=O)N[C@H](C(N)=O)[C@@H](C)O)C(C)C)C[C@@H]3O[C@H]1C[C@H](N)[C@H](O)[C@H](C)O1` (X1-LRRYVHLFYLT-NH2), for which the Stability result in data set [1] and in [9] was “Stable” throughout. Besides, the Drug metabolism result in data set [2] and in data set [3] was “Metabolite_Detected” throughout. Also, in the data set on HT-29 [4], the IC50 came out at 3.2 µM. The Drug uptake entry in data set [5] is “Active”. In data set [7], this compound yielded a Retention time of 30.7 to 32.3 min. In addition, in data set [8], the solubility entry is “Soluble”.

`COc1cccc2c1C(=O)c1c(O)c3c(c(O)c1C2=O)C[C@@](O)(/C(C)=N/OCC(=O)N[C@@H](CC(C)C)C(=O)N[C@@H](CCCNC(=N)N)C(=O)N[C@@H](CCCNC(=N)N)C(=O)N[C@@H](Cc1ccc(O)cc1)C(=O)N[C@@H](C)C(=O)N[C@@H](Cc1cnc[nH]1)C(=O)N[C@@H](CC(C)C)C(=O)NCC(=O)N[C@@H](Cc1ccc(O)cc1)C(=O)N[C@@H](C)C(=O)N[C@H](C(N)=O)[C@@H](C)O)C[C@@H]3O[C@H]1C[C@H](N)[C@H](O)[C@H](C)O1` (X1-LRRYAHLGYAT-NH2): the 50% inhibitory concentration (IC50) in the data set with HT-29 [4] is greater than 100 µM. Further, in [12], the Drug uptake result is recorded as “Active”. Further, the Retention time in data set [7] is 27.7 to 30.4 min.

For the compound `COc1cccc2c1C(=O)c1c(O)c3c(c(O)c1C2=O)C[C@@](O)(/C(C)=N/OCC(=O)N[C@@H](CC(C)C)C(=O)N[C@@H](CCCNC(=N)N)C(=O)N[C@@H](CCCNC(=N)N)C(=O)N[C@@H](Cc1ccc(O)cc1)C(=O)N[C@H](C(=O)N[C@@H](C)C(=O)N[C@@H](CC(C)C)C(=O)NCC(=O)N[C@@H](Cc1ccc(O)cc1)C(=O)N[C@@H](C)C(=O)N[C@H](C(N)=O)[C@@H](C)O)C(C)C)C[C@@H]3O[C@H]1C[C@H](N)[C@H](O)[C@H](C)O1` (X1-LRRYVALGYAT-NH2), in the data set on HT-29 [4], the IC50 was 36.8 µM. Also, the Drug uptake entry in data set [12] is listed as “Active”. This compound also came in with a Retention time in data set [7] of 29 to 31.7 min.
